From the M2OR odorant receptor database
Positions count from the first letter of the chain named.

How the values were obtained:
Details in all cases: stereoisomer not certain
UniProt Q7TR71 = biological target: T1, UniProt Q7TR71
T1 sequence (whole entry): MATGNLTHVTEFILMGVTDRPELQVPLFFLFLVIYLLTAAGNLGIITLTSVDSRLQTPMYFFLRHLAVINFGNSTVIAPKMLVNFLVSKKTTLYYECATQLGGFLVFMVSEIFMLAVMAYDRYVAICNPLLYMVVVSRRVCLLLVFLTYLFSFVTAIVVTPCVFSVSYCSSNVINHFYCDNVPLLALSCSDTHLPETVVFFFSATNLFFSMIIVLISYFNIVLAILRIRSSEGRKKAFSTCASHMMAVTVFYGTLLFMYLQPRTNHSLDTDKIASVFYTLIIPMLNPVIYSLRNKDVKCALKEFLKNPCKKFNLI
Procedure, shortened: (§1)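 Each receptor–molecule pair is labelled responsive or non-responsive (inactive) according to whether the original authors judged the measured signal statistically different from baseline. The data were taken from the main text and supplementary material of published papers and checked for typos and inconsistencies. Assay methods differed by source, with transient luciferase assays in mammalian cell lines being common.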

UniProt Q7TR79 = biological target: T2, UniProt Q7TR79
T2 sequence (whole entry): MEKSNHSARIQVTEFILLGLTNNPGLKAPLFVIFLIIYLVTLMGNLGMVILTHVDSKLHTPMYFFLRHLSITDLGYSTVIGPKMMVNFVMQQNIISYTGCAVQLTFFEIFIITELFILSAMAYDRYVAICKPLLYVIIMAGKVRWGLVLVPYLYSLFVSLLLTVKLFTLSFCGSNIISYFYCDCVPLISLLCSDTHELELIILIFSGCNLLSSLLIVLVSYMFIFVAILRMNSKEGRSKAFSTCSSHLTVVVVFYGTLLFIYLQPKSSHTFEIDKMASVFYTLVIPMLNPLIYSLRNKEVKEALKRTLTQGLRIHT
Procedure, shortened: as §1

UniProt Q7TRA1 = biological target: T3, UniProt Q7TRA1
T3 sequence (whole entry): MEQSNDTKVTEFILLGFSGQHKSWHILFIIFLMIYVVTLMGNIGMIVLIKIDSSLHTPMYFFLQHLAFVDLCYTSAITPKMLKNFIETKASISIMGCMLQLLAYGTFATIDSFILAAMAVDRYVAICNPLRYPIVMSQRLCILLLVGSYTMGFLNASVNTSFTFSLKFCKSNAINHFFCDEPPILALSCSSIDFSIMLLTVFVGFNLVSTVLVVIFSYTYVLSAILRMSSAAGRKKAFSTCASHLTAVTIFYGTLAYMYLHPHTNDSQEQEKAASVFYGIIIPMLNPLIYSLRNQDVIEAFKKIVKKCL
Procedure, shortened: as §1

UniProt Q7TRA2 = biological target: T4, UniProt Q7TRA2
T4 sequence (whole entry): T3 sequence (whole entry) with S18A, I86T, I94F, M95I, S112C, V208L, T219I, V221I, V305A
Procedure, shortened: as §1

UniProt Q7TRA3 = biological target: T5, UniProt Q7TRA3
T5 sequence (whole entry): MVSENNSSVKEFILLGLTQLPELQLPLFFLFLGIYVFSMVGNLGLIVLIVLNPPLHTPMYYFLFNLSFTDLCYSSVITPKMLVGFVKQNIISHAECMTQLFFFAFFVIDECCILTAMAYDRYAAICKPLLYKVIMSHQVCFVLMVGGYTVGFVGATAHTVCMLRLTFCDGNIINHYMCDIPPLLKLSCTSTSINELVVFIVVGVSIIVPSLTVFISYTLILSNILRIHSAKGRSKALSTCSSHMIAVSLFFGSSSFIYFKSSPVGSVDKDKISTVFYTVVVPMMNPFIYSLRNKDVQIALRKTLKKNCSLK
Procedure, shortened: as §1

UniProt Q7TRE4 = biological target: T6, UniProt Q7TRE4
T6 sequence (whole entry): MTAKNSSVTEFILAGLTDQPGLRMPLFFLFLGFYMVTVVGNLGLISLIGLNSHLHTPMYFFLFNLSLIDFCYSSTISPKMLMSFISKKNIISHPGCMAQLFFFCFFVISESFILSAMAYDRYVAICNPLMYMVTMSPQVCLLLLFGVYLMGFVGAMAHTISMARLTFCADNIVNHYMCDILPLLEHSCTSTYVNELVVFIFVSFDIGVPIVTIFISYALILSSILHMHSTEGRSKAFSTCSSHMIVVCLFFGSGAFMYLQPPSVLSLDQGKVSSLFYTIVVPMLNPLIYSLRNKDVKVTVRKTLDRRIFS
Procedure, shortened: as §1

UniProt Q7TRM0 = biological target: T7, UniProt Q7TRM0
T7 sequence (whole entry): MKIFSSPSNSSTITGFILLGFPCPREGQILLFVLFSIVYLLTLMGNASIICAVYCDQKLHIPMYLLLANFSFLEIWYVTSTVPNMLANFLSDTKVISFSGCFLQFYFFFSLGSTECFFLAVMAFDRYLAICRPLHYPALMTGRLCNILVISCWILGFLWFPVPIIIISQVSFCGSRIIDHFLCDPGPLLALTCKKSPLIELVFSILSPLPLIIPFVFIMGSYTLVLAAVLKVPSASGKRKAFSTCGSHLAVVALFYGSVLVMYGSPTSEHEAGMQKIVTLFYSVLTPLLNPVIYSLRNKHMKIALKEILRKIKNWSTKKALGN
Procedure, shortened: as §1

UniProt Q7TRN9 = biological target: T8, UniProt Q7TRN9
T8 sequence (whole entry): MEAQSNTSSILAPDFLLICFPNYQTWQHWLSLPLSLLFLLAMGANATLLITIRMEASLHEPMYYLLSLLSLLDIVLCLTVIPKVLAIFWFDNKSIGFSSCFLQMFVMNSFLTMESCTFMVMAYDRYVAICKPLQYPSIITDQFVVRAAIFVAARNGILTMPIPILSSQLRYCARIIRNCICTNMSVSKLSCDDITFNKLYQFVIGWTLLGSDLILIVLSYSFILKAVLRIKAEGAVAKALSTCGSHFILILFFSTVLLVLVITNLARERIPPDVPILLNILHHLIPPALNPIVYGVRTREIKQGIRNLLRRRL
Procedure, shortened: as §1

UniProt Q7TRR7 = biological target: UniProt Q7TRR7
Procedure, shortened: as §1

UniProt Q7TRR8 = biological target: T9, UniProt Q7TRR8
T9 sequence (whole entry): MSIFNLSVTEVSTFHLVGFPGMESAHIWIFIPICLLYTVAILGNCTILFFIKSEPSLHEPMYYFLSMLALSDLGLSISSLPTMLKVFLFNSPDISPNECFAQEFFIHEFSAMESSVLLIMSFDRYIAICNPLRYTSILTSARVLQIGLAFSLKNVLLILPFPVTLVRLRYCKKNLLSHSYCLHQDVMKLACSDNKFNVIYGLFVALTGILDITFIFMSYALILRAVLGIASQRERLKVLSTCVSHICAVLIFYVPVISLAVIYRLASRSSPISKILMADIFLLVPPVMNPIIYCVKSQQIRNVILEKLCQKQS
Procedure, shortened: as §1

UniProt Q7TRW1 = biological target: T10, UniProt Q7TRW1
T10 sequence (whole entry): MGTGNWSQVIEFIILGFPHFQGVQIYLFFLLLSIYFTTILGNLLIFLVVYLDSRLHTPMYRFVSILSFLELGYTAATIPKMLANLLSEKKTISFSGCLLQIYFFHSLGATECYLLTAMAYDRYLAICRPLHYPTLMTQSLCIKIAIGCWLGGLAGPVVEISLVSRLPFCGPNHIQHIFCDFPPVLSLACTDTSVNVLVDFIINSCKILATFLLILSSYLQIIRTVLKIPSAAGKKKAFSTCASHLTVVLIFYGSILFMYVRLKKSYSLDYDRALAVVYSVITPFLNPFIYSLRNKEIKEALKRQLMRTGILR
Procedure, shortened: as §1

UniProt Q7TRX0 = biological target: T11, UniProt Q7TRX0
T11 sequence (whole entry): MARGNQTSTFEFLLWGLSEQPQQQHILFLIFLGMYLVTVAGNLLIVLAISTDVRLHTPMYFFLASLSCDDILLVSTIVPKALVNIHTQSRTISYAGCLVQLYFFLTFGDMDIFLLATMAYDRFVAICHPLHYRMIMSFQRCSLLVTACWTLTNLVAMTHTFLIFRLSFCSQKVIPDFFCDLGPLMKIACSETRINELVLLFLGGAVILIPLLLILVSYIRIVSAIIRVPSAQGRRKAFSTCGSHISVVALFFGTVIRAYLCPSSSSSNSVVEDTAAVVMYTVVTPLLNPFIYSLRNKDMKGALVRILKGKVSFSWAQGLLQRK
Procedure, shortened: as §1

UniProt Q8VEU7 = biological target: T12, UniProt Q8VEU7
T12 sequence (whole entry): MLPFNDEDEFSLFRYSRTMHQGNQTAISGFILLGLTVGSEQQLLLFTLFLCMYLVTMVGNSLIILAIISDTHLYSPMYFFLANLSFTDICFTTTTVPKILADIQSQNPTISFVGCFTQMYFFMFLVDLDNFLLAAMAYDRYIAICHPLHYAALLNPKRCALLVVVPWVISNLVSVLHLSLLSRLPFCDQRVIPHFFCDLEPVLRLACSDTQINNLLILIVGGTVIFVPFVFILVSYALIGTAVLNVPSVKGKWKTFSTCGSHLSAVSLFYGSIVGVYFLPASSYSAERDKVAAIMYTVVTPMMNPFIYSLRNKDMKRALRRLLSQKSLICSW
Procedure, shortened: as §1

UniProt Q8VF05 = biological target: T13, UniProt Q8VF05
T13 sequence (whole entry): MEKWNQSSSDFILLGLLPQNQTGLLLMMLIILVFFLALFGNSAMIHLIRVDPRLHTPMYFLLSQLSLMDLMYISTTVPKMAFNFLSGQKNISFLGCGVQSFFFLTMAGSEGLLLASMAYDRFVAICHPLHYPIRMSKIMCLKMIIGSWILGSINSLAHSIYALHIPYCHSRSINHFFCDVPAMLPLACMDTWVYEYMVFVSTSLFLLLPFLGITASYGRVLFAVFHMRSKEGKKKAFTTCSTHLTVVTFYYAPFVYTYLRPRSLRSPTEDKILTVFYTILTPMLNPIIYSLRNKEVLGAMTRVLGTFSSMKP
Procedure, shortened: as §1

UniProt Q7TR75 = biological target: UniProt Q7TR75
Procedure, shortened: as §1

UniProt Q7TRB8 = biological target: UniProt Q7TRB8
Procedure, shortened: as §1

UniProt Q7TS17 = biological target: UniProt Q7TS17
Procedure, shortened: as §1

UniProt Q7TS37 = biological target: UniProt Q7TS37
Procedure, shortened: as §1

UniProt Q7TS40 = biological target: UniProt Q7TS40
Procedure, shortened: as §1

Measured: odorant receptor agonist call

Sequence of UniProt Q7TS40 (Q7TS40 as listed by the source): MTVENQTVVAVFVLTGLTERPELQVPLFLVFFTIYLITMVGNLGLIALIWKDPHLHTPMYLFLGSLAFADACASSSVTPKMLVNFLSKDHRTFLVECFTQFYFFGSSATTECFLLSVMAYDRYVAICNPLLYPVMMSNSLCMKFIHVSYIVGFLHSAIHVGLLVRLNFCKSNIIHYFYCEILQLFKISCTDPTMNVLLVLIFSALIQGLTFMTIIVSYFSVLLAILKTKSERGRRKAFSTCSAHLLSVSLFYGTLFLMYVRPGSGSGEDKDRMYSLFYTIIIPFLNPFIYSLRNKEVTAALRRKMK
Sequence of UniProt Q7TS37 (Q7TS37 as listed by the source): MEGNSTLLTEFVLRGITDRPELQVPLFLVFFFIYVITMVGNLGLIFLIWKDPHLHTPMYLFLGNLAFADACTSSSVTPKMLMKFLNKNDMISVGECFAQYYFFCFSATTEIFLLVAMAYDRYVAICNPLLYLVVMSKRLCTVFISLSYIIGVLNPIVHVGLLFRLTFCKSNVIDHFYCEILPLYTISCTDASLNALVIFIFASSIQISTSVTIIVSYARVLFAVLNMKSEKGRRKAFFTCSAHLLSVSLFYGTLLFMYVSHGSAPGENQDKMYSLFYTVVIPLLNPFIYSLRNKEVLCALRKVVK
Sequence of UniProt Q7TRR7 (Q7TRR7 as listed by the source): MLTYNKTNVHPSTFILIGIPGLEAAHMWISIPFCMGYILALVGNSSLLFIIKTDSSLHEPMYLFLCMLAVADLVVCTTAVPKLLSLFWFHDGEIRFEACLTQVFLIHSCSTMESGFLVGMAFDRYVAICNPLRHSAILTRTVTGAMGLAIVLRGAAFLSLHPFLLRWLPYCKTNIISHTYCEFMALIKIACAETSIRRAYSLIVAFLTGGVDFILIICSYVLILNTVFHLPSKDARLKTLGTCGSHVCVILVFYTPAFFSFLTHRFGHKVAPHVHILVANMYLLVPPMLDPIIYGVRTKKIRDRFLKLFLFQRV
Sequence of UniProt Q7TRB8 (Q7TRB8 as listed by the source): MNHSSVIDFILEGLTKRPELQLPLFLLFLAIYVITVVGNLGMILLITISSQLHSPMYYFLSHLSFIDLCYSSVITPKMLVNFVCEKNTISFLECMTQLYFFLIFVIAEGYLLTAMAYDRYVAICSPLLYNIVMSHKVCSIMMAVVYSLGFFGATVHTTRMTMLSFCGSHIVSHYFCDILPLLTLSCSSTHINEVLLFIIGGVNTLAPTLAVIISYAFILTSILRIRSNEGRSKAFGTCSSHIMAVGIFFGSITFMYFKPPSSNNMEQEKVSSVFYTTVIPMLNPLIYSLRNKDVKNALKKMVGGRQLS
Sequence of UniProt Q7TR75 (Q7TR75 as listed by the source): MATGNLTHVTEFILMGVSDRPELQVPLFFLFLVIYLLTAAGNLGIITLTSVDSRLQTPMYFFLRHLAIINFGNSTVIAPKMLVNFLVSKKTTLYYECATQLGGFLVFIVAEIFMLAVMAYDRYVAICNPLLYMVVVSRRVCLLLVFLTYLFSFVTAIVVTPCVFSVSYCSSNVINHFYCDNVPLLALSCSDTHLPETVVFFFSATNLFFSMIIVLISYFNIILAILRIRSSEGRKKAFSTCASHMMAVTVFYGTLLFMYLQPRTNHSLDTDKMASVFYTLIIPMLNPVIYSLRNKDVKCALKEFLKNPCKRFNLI
Sequence of UniProt Q7TS17 (Q7TS17 as listed by the source): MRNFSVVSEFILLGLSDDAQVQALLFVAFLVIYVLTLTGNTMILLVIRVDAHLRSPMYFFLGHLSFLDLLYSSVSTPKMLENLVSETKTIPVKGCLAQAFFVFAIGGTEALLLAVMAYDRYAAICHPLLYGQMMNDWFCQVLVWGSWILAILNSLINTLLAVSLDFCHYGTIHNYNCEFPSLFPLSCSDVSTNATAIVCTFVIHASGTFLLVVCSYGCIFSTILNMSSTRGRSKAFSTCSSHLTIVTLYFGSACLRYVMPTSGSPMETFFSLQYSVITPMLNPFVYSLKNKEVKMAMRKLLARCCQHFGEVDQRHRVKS

CCCCCCCCC(=O)O
inactive: UniProt Q7TR71 | UniProt Q7TR79 | UniProt Q7TRA3 | UniProt Q7TRE4 | UniProt Q7TRM0 | UniProt Q7TRR7 | UniProt Q7TRW1 | UniProt Q7TRX0 | UniProt Q8VEU7 | UniProt Q8VF05
active: UniProt Q7TRA1 | UniProt Q7TRA2 | UniProt Q7TRN9 | UniProt Q7TRR8

CCCCC(=O)O
inactive: UniProt Q7TR71 | UniProt Q7TR79 | UniProt Q7TRA3 | UniProt Q7TRE4 | UniProt Q7TRM0 | UniProt Q7TRN9 | UniProt Q7TRR8 | UniProt Q7TRW1 | UniProt Q7TRX0 | UniProt Q8VEU7 | UniProt Q8VF05

CCCCCCCCCCO
inactive: UniProt Q7TR71 | UniProt Q7TR79 | UniProt Q7TRA3 | UniProt Q7TRE4 | UniProt Q7TRW1 | UniProt Q7TRX0 | UniProt Q8VEU7 | UniProt Q8VF05

O=C1CCOc2ccccc21
active: UniProt Q7TR71 | UniProt Q7TR75 | UniProt Q7TRA3 | UniProt Q7TS17 | UniProt Q7TS37 | UniProt Q8VF05
inactive: UniProt Q7TR79 | UniProt Q7TRA1 | UniProt Q7TRA2 | UniProt Q7TRB8 | UniProt Q7TRE4 | UniProt Q7TRW1 | UniProt Q7TRX0 | UniProt Q7TS40 | UniProt Q8VEU7
